From EPA's CvTdb concentration-time database

How the values were obtained:
Rat [1] = test: concentration in plasma after dosing; conditions: 20 min; dosed: Pyridine; 10 mg/kg; oral; Female; Harlan Sprague-Dawley
Rat [2] = test: concentration in plasma after dosing; conditions: dosed: Pyridine, 25 mg/kg, oral, Female, Harlan Sprague-Dawley
Mouse [3] = test: concentration in plasma after dosing; conditions: 2 h; dosed: 2-Hydroxy-4-methoxybenzophenone; 250 mg/kg; oral; Female; B6C3F1
Mouse [4] = test: concentration in plasma after dosing; conditions: dosed: 2-Hydroxy-4-methoxybenzophenone, 100 mg/kg, oral, Female, B6C3F1
Rat [5] = test: concentration in plasma after dosing; conditions: dosed: 2-Hydroxy-4-methoxybenzophenone, 250 mg/kg, oral, Female, F344
Mouse [6] = test: concentration in plasma after dosing; conditions: 2 h; dosed: 2-Hydroxy-4-methoxybenzophenone; 50 mg/kg; iv; Female; B6C3F1
Mouse [7] = test: concentration in plasma after dosing; conditions: 0.25 h; dosed: 2-Hydroxy-4-methoxybenzophenone; 500 mg/kg; oral; Female; B6C3F1
Mouse [8] = test: concentration in plasma after dosing; conditions: 10 min; dosed: 2-Hydroxy-4-methoxybenzophenone; 500 mg/kg; oral; Female; B6C3F1
Mouse [9] = test: concentration in plasma after dosing; conditions: 10 min; dosed: 2-Hydroxy-4-methoxybenzophenone; 500 mg/kg; oral; Female; B6C3F1; remark: listed apart in the source
Rat [10] = test: concentration in brain after dosing; conditions: 0.5 h; dosed: alpha-Thujone; 25 mg/kg; oral; Male; Harlan Sprague Dawley
Rat [11] = test: concentration in brain after dosing; conditions: 2 min; dosed: alpha-Thujone; 50 mg/kg; oral; Male; Harlan Sprague Dawley
Rat [12] = test: concentration in plasma after dosing; conditions: 5 min; dosed: alpha-Thujone; 25 mg/kg; oral; Male; Harlan Sprague Dawley
Rat [13] = test: concentration in plasma after dosing; conditions: 3 h; dosed: alpha-Thujone; 50 mg/kg; oral; Female; Harlan Sprague Dawley
Rat [14] = test: concentration in plasma after dosing; conditions: 2 min; dosed: alpha-Thujone; 50 mg/kg; oral; Male; Harlan Sprague Dawley
Rat [15] = test: concentration in brain after dosing; conditions: 1.5 h; dosed: alpha-Thujone; 25 mg/kg; oral; Male; Harlan Sprague Dawley
Rat [16] = test: concentration in brain after dosing; conditions: 5 min; dosed: alpha-Thujone; 25 mg/kg; oral; Male; Harlan Sprague Dawley
Rat [17] = test: concentration in plasma after dosing; conditions: 1.5 h; dosed: alpha-Thujone; 50 mg/kg; oral; Male; Harlan Sprague Dawley
Rat [18] = test: concentration in kidney after dosing; conditions: 12 h; dosed: Perfluorohexane-1-sulphonic acid – potassium salt; 16 mg/kg; oral; Female; Harlan Sprague Dawley
Rat [19] = test: concentration in brain after dosing; conditions: 24 h; dosed: Perfluorohexane-1-sulphonic acid – potassium salt; 16 mg/kg; oral; Female; Harlan Sprague Dawley
Rat [20] = test: concentration in kidney after dosing; conditions: 3 h; dosed: Perfluorohexane-1-sulphonic acid – potassium salt; 16 mg/kg; oral; Female; F344
Mouse [21] = test: concentration in plasma after dosing; conditions: dosed: 2,4-Dichlorophenoxyacetic acid, 1.0 mg/kg, oral, Male, B6C3F1
Hamster = test: concentration in plasma after dosing; conditions: dosed: 2,4-Dichlorophenoxyacetic acid, 40 mg/kg, oral, Male, Syrian Golden
Outline: (§1)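 Data points giving concentration or amount against time came from published in vivo toxicokinetic studies and from two structured collections. PubMed searching, classifier screening and manual review located the studies. Most points were digitised from plot screenshots using WebPlotDigitizer, the rest were copied from tables, and all keep their reported units.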

Mouse [22] = test: concentration in plasma after dosing; conditions: dosed: 2,4-Dichlorophenoxyacetic acid, 2.0 mg/kg, oral, Male, B6C3F1
human = test: concentration in urine after dosing; conditions: dosed: trichloroethylene, inhalation, duration: 2 hr - 20 min
Outline: as §1

dog = test: concentration in urine after dosing; conditions: dosed: trichloroethylene, 100 ppm, inhalation, duration: 6 hr, male, beagle
Outline: as §1

Rat [23] = test: concentration in plasma after dosing; conditions: dosed: Methyleugenol, 37 mg/kg, iv, Male, F344
Rat [24] = test: concentration in plasma after dosing; conditions: 12 h; dosed: Primidone; 80 mg/kg; oral; Female; Harlan Sprague-Dawley
Rat [25] = test: concentration in plasma after dosing; conditions: 1.5 h; dosed: Primidone; 80 mg/kg; oral; Female; F344

c1ccncc1 [Pyridine]
Conditions	concentration in plasma [µg/mL]
Rat [1]	3.97

Rat [2]
Conditions	concentration in plasma [µg/mL]
1 h	21.1
8 h	15.1

O=C(c1ccccc1)c1ccc(O)cc1O [2,4-Dihydroxybenzophenone]
Conditions	concentration in plasma [µg/mL]
Mouse [3]	0.19
Mouse [6]	0.0397
Mouse [7]	2.69
Mouse [8]	4.25
Mouse [9]	4.23

concentration in plasma [µg/mL]
Conditions	0.25 h	2 h	2.5 min	3 h	4 h	10 min
Mouse [4]	0.303	0.0349	0.068	0.0303	–	0.115
Rat [5]	0.359	–	–	–	0.135	–

CC(C)[C@]12CC(=O)[C@H](C)[C@H]1C2 [alpha-Thujone]
Conditions	concentration in brain [ng/g]	concentration in plasma [µg/mL]
Rat [10]	359	–
Rat [11]	23.4	–
Rat [12]	–	1.17
Rat [13]	–	0.244
Rat [14]	–	0.152
Rat [15]	359	–
Rat [16]	1220	–
Rat [17]	–	0.36

O=S(=O)([O-])C(F)(F)C(F)(F)C(F)(F)C(F)(F)C(F)(F)C(F)(F)F.[K+] [Perfluorohexane-1-sulphonic acid – potassium salt]
Conditions	concentration in brain [ng/g]	concentration in kidney [ng/g]
Rat [18]	–	25000
Rat [19]	743	–
Rat [20]	–	29100

O=C(O)COc1ccc(Cl)cc1Cl [2,4-Dichlorophenoxyacetic acid]
concentration in plasma [µg/mL]
Conditions	Hamster	Mouse [21]	Mouse [22]
0.25 h	70.5	1.4	6.77
0.5 h	36.8	1.92	6.6
1 h	80.1	–	–
1.5 h	14	–	–
2 h	20.5	0.531	2.62
2.5 min	–	1.66	6.53
3 h	–	0.476	0.483
4 h	2.58	0.2	–
5 min	102	3.44	7.27
10 h	–	0.734	–
10 min	–	2.34	7.51

OCC(Cl)(Cl)Cl [trichloroethanol]
concentration in urine [mg/kg], human
Conditions	2.667 h	6.667 h	10.67 h	19.67 h
1348 mg	158	161	79.7	65.3
1681 mg	125	236	136	131
3907 mg	186	258	154	168

dog
Conditions	concentration in urine [µg/mL]
24 h	129
48 h	115
72 h	155
96 h	205
120 h	154

C=CCc1ccc(OC)c(OC)c1 [Methyleugenol]
Rat [23]
Conditions	concentration in plasma [µg/mL]
0.5 h	3.44
0.75 h	3.09

CCC1(c2ccccc2)C(=O)NCNC1=O [Primidone]
Conditions	concentration in plasma [µg/mL]
Rat [24]	1.4
Rat [25]	70.3
